ABCB1 block: human ABCB1 inhibition, ABCG2 as counter-screen; P08183; CCRF-Adr cells, JC-1 efflux, flow cytometry; inhibition, % at 6.6 µM; 190,000 tested, 0.067% active; in the data active = inhibition above about 40%;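 note: 0% = vehicle and 100% = reference inhibitor; higher value means more JC-1 retained so stronger ABCB1 efflux block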
EP2 modulator: modulates human prostaglandin E2 receptor EP2 signaling. induction, % at 25 µM. 260,000 tested, 0.83% active. EP2-expressing cells, cAMP HTRF FRET, PGE2 co-stimulation. P43116;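 active = compounds whose cAMP rise, as percent of the full-agonist control response, exceeds 60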;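 note: rat C6 glioma line stably carrying human EP2 under a CMV promoter; the protocol text gives 20 µM as final concentration; 100% = response of wells given 1 µM PGE2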
Target sequence (P43116 whole entry, looked up): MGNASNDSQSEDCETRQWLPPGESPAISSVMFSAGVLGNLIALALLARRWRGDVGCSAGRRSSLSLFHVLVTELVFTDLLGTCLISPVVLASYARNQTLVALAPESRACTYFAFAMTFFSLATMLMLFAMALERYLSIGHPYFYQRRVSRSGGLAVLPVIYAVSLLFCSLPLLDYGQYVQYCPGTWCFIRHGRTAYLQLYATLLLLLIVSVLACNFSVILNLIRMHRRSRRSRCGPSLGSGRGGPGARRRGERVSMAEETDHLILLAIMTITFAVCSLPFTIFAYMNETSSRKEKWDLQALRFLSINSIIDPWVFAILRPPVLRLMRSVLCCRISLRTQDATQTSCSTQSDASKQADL
RBBP9 inhibitor: blocks human serine hydrolase RBBP9; recombinant RBBP9, FP-Rh probe fluorescence polarization; inhibition, % at 7.94 µM; O75884; 220,000 tested, 0.2% active;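 active = inhibition above the campaign mean of all tested compounds plus 3 SD, cut at about 14% in these data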;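 note: plate controls were DMSO wells with RBBP9 for no effect and wells lacking RBBP9 protein for full effect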
Target sequence (O75884 whole entry, looked up): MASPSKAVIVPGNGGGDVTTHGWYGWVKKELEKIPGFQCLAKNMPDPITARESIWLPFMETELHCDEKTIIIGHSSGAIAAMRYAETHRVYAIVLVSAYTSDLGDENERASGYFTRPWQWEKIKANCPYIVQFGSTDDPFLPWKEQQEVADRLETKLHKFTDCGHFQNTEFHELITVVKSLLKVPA
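Material: RBBP9 protein. Amount: RBBP9 at 2.5 µM in dispensed solution, before mixing. Schedule: 30 min then 45 min, 25 °C. Medium: Tris buffer pH 8.0, NaCl, Pluronic. Measured by: fluorescence polarization. Measure: percent inhibition from mP, scaled between DMSO and no-protein wells. Replication: one well per compound.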
ABCG2 inh: inhibitors of human ABCG2 transporter, ABCB1 counter-screen | Q9UNQ0 | IgMXP3 cells, JC-1 efflux, flow cytometry | inhibition, % at 6.6 µM | 190,000 tested, 0.1% active;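 active = inhibition above 80%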;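 note: 0% = DMSO and 100% = nicardipine control wells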
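Test system: IgMXP3 (ABCG2) plus far-red-tagged CCRF-Adr (ABCB1) cells / Amount: 3 million cells/mL in well / Reagent: JC-1 transporter substrate / Timing: 10 min compound exposure, 25 °C / Signal: flow cytometry, 530 nm JC-1 signal / Read-out: percent efflux inhibition, scaled nicardipine 100% to DMSO 0% / Benchmarks: nicardipine as high control, DMSO as low control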
EP2 antag: EP2 receptor (human) inhibition | inhibition, % at 25 µM | AID 1422 | 260,000 tested, 0.52% active | C6 glioma cells expressing human EP2, cAMP TR-FRET; cells stimulated with saturating PGE2;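 active = percent inhibition above 40 after rounding to a whole number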;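 note: rat C6 glioma host cells with rolipram phosphodiesterase inhibitor present; the protocol text gives 20 µM as final concentration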
EP2 confirm: human EP2 receptor cAMP induction, negative in counter-screens; AID 1080; calls only at 20 µM (by protocol); 1,300 tested, 47% active; shares compounds with EP2 modulator; C6 glioma EP2 cells, cAMP HTRF induction; plus low (about EC15) PGE2 agonist;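 active = cAMP induction above 50% in the main assay while under 30% in all four parallel counter assays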;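 note: rat C6 glioma cells stably expressing human EP2 receptor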
Active calls of the source: *; i = inactive; nt = no result shown; + = active, no number; ! = not active in a repeat. Hits are enriched below; roughly 1.5% of the tested compounds scored in any of these assays.

SMILES	ABCB1 block	EP2 modulator	RBBP9 inhibitor	ABCG2 inh	EP2 antag	EP2 confirm
Cn1c(O)c(C=Nc2ccccc2)n(C)c1=S	nt	-41.7	nt	nt	15.1	nt
CC(OC(=O)c1oc2ccccc2c1COc1ccccc1)C(=O)NC(N)=O (configuration not stated)	0.5	69.6*	-0.1	7.0	4.7	i
Cc1cc(N=Nc2c(O)c3ccccc3[nH]c2=O)ccc1N=Nc1ccc(C(=O)N(C)C)cc1	nt	2.1	-4.0	nt	4.3	nt
CCOC(=O)CSc1nnc(Cc2ccccc2)n1-c1ccc(C)cc1	0.5	30.9	-8.8	1.1	7.2	nt
CCc1nnc(NC(=O)c2cn3ccc(C)cc3n2)s1	nt	-12.7	nt	nt	4.2	nt
NS(=O)(=O)c1ccc(N=C2C(=O)Nc3ccccc32)cc1	nt	-8.1	0.8	nt	5.6	nt
C[C@@H]1CC[C@H]2C(C)(C)C3CC12CC[C@@]3(C)O (some centres not stated)	nt	65.4*	nt	nt	11.1	+
CCc1cc2cc3c(cc2nc1SCC(=O)OC(C)C)OCO3	0.1	80.5*	-7.7	7.7	2.5	+
O=C(Nc1ccccc1N1CCCCC1)c1cccc([N+](=O)[O-])c1	2.8	50.9	-0.2	17.1	2.8	+
CCCOP(=O)(OCCC)c1nc(-c2ccccc2)oc1NCc1ccccc1	1.8	94.3*	-6.0	4.2	14.8	+
COc1ccc2c(c1)cc(C)c1nn(CC(=O)N3CCNC(=O)C3(C)C)c(=O)n12	nt	-58.2	nt	nt	8.4	nt
COC(=O)CCc1c(C)c(C(=O)c2ccc(F)cc2)c2ccccn12	0.1	28.4	0.6	3.3	14.8	nt
Cc1ccc(/C=C/c2nc3ccccc3c(=O)n2CCc2ccccc2)cc1	0.5	80.7*	-11.9	2.9	0.6	+
O=C(c1ccccc1)C1CN(Cc2ccccc2)CCC1(O)c1ccccc1 (configuration not stated)	2.0	76.0*	-0.2	8.9	7.1	i
COc1ccc(-c2nnc(SCC(=O)O)n2-c2ccc(Br)cc2)cc1	nt	-0.7	nt	nt	16.2	nt
COC1CCC(C(=O)N2CCC(O)(c3cccnc3)CC2)CC1 (configuration not stated)	nt	-0.3	nt	nt	5.4	nt
O=C(Nc1cccc(Cl)c1N1CCCC1)c1ccc(Br)o1	0.7	69.1*	-8.1	6.6	6.3	+
CCOC(=O)C(=CNc1ccccc1C)C(=O)OCC	0.5	14.3	5.9	3.2	8.4	nt
Cc1ccc(CNc2cc(-c3nn4c(C)nnc4s3)ccc2C)s1	1.4	33.5	-4.3	38.6	nt	nt
COc1cc(-c2noc(-c3cccc(Cl)c3)n2)cc(OC)c1OC	1.0	54.9	7.0	7.3	2.1	+
N#Cc1c(SCC(=O)O)nc2c(c1-c1cccnc1)CCC2	nt	54.1	nt	nt	22.4	nt
COC(=O)c1ccc(-c2ccco2)n1Cc1cccc(C)c1	-0.1	77.5*	0.6	-0.9	2.4	+
COc1ccccc1Nc1cc(C)nc2c(C)ccc([N+](=O)[O-])c12	0.5	80.3*	-3.1	21.6	4.4	+
Cn1c(=O)c2c(nc(SCc3ccccc3)n2Cc2ccc(Cl)cc2)n(C)c1=O	0.8	58.6	-5.1	1.6	5.2	nt
Cc1ccc(-n2cc(-c3ccccc3)c3c(N4CCOCC4)ncnc32)cc1	1.4	69.0*	-7.3	5.1	11.9	i
SMILES	ABCB1 block	EP2 modulator	RBBP9 inhibitor	ABCG2 inh	EP2 antag	EP2 confirm
CCc1ccc(-c2csc3ncn(C(C)C(=O)O)c(=O)c23)cc1 (configuration not stated)	nt	-6.5	nt	nt	8.9	nt
CSc1nc(Oc2ccccc2)c2sccc2n1	0.0	66.3*	-3.7	1.9	5.6	+
Cc1ccc(C)c(N=C2CCCN2Cc2ccccc2)c1C#N	1.0	78.3*	-8.3	10.1	2.5	+
O=C(O)c1ccccc1-c1ccccc1C(=O)Nc1ccc2c(c1)Cc1ccccc1-2	nt	31.0	nt	nt	38.7	nt
Cc1ccccc1-n1c(Cn2c(=O)sc3ccccc32)nnc1SCC(=O)N1CCCC1	0.4	55.5	-0.6	0.7	nt	i
CCOC(=O)c1cc(CC)sc1NC(=O)c1ccc2c(c1)OCCO2	0.5	69.2*	-14.7	4.5	11.3	+
COc1ccc(-c2nc(-c3cccc(C)c3)no2)cc1OC	0.1	-66.0	0.7	9.6	14.9	nt
Cc1ccc(CN(CCCn2ccnc2)Cc2cc3c(cc2C)OCO3)o1	nt	22.5	nt	nt	4.2	nt
O=C(NC(=S)Nc1ccccc1O)c1ccc(-c2ccc(Cl)cc2)o1	-0.1	2.2	-3.8	1.4	14.5	nt
C=CCNC(=O)CN1CCC(O)(c2ccccc2F)CC1	nt	1.9	nt	nt	5.6	nt
COc1cnn(-c2ccccc2)c(=O)c1SCc1ccc(Cl)c(Cl)c1	0.8	28.2	-0.8	12.0	8.4	nt
CCN(CC)C(=S)SCC(=O)c1ccccc1	0.3	-29.8	2.8	0.3	7.0	nt
CCOC(=O)C1=NN(c2ccc(C)cc2)C2(S1)SC(C(C)=O)=C(C)N2c1ccccc1 (configuration not stated)	1.4	73.9*	0.4	2.9	5.1	+
Cc1ccc(-c2nn3c(C)nnc3s2)cc1NCc1c(F)cccc1Cl	1.9	66.1*	-5.7	11.2	18.9	i
Cc1ccccc1-n1c(SCC(=O)N2CCCC2)nnc1-c1ccccn1	-0.1	65.9*	3.7	0.6	11.1	i
Cc1ccc(S(=O)(=O)N(CC(=O)Nc2ccccc2-c2ccccc2)c2ccc(C)cc2C)cc1	1.8	17.1	-13.2	-0.8	1.8	nt
Cc1ccc(OCC(=O)NNC(=O)C2CCN(c3ncccn3)CC2)cc1	-0.1	64.9*!	0.2	-0.4	8.1	i
CC1(C)CCc2c([nH]c3ccccc3c2=O)O1	0.1	1.5	-0.4	2.5	18.7	nt
CCc1cc2cc3c(cc2nc1SCC(=O)Nc1cccc(OC)c1)OCO3	nt	28.1	nt	nt	19.0	nt
O=C(O)CN1CCCC1=Nc1ccccc1	0.1	13.8	3.5	0.1	10.5	nt
Cn1c(N2CCC(C(=O)NCCCc3ccccc3)CC2)nc2ccccc21	nt	-64.7	nt	nt	9.9	nt
Cc1cc(N)c2cc(NC(=O)Nc3ccc4nc(C)cc(N)c4c3)ccc2n1	nt	61.5*	nt	nt	48.7*	i
CN(CCO)c1nc(N)c2c(N)nc3c(c2c1C#N)CC(=O)N3C1CCCC1	0.2	17.8	-4.4	-0.1	19.8	nt
O=C(NNc1ccc([N+](=O)[O-])cc1[N+](=O)[O-])C1C2CCCCC21 (configuration not stated)	-0.1	65.2*	0.4	0.2	7.9	+
CCCCOc1ccccc1Cn1c(=O)oc2ccccc21	0.8	62.2*	-6.0	6.8	7.8	+
